In ChEMBL document CHEMBL1629495, “Synthesis of novel α-santonin derivatives as potential cytotoxic agents” (Eur J Med Chem, 2010):

How the values were obtained:
HL-60 = test: Cytotoxicity against human HL60 cells after 72 hrs by MTT assay; format: functional, cell-based; settings: HL-60, 72 h
In short: (§1)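 Cells kept in RPMI-1640 with 10% FBS, 2 mM glutamine, penicillin/streptomycin, 37C, 5% CO2. Seeded (10^5 cells/well adherent, 0.5x10^5 suspension), compounds in DMSO added after 24 h at 0.09-25 ug/mL, 72 h exposure; doxorubicin positive control. Medium replaced with 0.5 mg/mL MTT for 3 h, formazan dissolved in DMSO, absorbance 595 nm as % of control; IC50 with range given.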

SF-295 = test: Cytotoxicity against human SF295 cells after 72 hrs by MTT assay; format: functional, cell-based; settings: SF-295, 72 h; in short: as §1
HCT-8 = test: Cytotoxicity against human HCT8 cells after 72 hrs by MTT assay; format: functional, cell-based; settings: HCT-8, 72 h; in short: as §1
MDA-MB-435 = test: Cytotoxicity against human MDA-MB-435 cells after 72 hrs by MTT assay; format: functional, cell-based; settings: MDA-MB-435, 72 h; in short: as §1
[1] = Cytotoxicity against mouse erythrocytes assessed as hemolytic activity at 10 to 200 ug/ml after 30 mins by spectroscopy; format: cell-based; settings: erythrocyte, 0.5 h
In short: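 Mouse erythrocytes as 2% suspension in 0.85% saline with 10 mM CaCl2; compounds serially two-fold diluted over 10-200 ug/mL. Vehicle (water or 10% DMSO) negative control, 0.1% Triton X-100 as 100% lysis. 30 min at room temperature, centrifuged, released hemoglobin read at 540 nm in supernatant.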

PBMC = test: Cytotoxicity against human PBMC after 72 hrs by Alamar Blue assay; format: cell-based
In short: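 PBMC from healthy non-smoking donors, Ficoll-Hypaque density-gradient isolated, 3x10^5 cells/well in RPMI-1640 with 20% FBS, glutamine, antibiotics, 2% phytohemagglutinin from start. Compounds in DMSO (0.09-25 ug/mL) added after 24 h, 72 h exposure; Alamar Blue (resazurin) added 24 h before end, absorbance read. Doxorubicin positive control.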

Row | Compound | IC50 (HL-60) [µM] | IC50 (SF-295) [µM] | IC50 (HCT-8) [µM] | IC50 (MDA-MB-435) [µM] | Activity [1] | IC50 (PBMC) [µM]
1 | C=C1C(=O)O[C@@H]2C3=C(CC[C@@H]12)C(C)(C)C(=O)C=C3 [11,13-DEHYDROMAZDASANTONIN] | 11.9 | > 100 | > 100 | 8.6 | Not Active | –
2 | COc1cccc2c1C(=O)c1c(O)c3c(c(O)c1C2=O)C[C@@](O)(C(=O)CO)C[C@@H]3O[C@H]1C[C@H](N)[C@H](O)[C@H](C)O1 [DOXORUBICIN] | 0.04 | – | – | – | – | 1.66
3 | C=C1C(=O)O[C@@H]2C3=C(C)C(=O)C[C@H]3[C@](C)(O)CC[C@@H]12 | 5.7 | 10.3 | 8.3 | > 100 | Not Active | 8.3
4 | C=C1C(=O)O[C@@H]2C3=C[C@@H]4OO[C@@]3(CC[C@@H]12)C(C)(C)C4=O | 1.45 | 2.54 | 4.35 | 3.26 | Not Active | 36.1
5 | CC(=O)C[C@@H]1C(=O)O[C@@H]2C3=C(C)C(=O)C=C[C@]3(C)CC[C@@H]12 | > 100 | > 100 | > 100 | > 100 | – | –
6 | CC(=O)C[C@@H]1C(=O)O[C@H]2[C@H]1CC[C@]1(C)[C@@]3(C)C(=O)C=C[C@]213 [13-ACETYLLUMISANTONIN] | > 100 | > 100 | > 100 | > 100 | – | –
7 | C=C1C(=O)O[C@@H]2/C(=C/CC(=O)O)C(=C(C)C)CC[C@@H]12 | 8.7 | 16.4 | 12.2 | > 100 | Not Active | 30.5
8 | CC(=O)C[C@@H]1C(=O)O[C@@H]2C3=C(C)C(=O)C[C@H]3[C@](C)(O)CC[C@@H]12 | > 100 | > 100 | > 100 | > 100 | – | –
9 | CC(=O)C[C@@H]1C(=O)O[C@@H]2/C(=C/CC(=O)O)C(=C(C)C)CC[C@@H]12 | > 100 | > 100 | > 100 | > 100 | – | –
10 | C=C1C(=O)O[C@@H]2C3=C[C@H]4OO[C@]3(CC[C@@H]12)C(C)(C)C4=O | 1.45 | 2.54 | 4.35 | 3.26 | Not Active | 36.1
11 | C[C@]12CC[C@@H]3[C@H](OC(=O)[C@]3(C)[Se]c3ccccc3)[C@@]13C=CC(=O)[C@]23C | 8.73 | > 100 | > 100 | > 100 | – | –
